Laboratory results as given in ChEMBL document CHEMBL3259771, “Probing the aurone scaffold against Plasmodium falciparum: design, synthesis and antimalarial activity” (Eur J Med Chem, 2014).
Calls of active or inactive are those of the source. No cut-off for these calls is given here.

Experiments:
Plasmodium falciparum [1] = assay: Antiplasmodial activity against chloroquine-resistant ring stage Plasmodium falciparum W2 infected in human RBC after 48 hrs by flow cytometric analysis; assay type: functional, organism-based; conditions: W2, 48 h
Summary of the method: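 Ring-stage W2 parasites at 1% in human erythrocytes, synchronized with 5% sorbitol. Incubated with compound 48 h at 37 °C in RPMI-1640 with 25 mM HEPES pH 7.4, 10% heat-inactivated human serum (or 0.5% Albumax/2% human serum) and hypoxanthine, under 3% O₂/5% CO₂/[…]. Cells fixed in 2% formaldehyde, stained in PBS with NH₄Cl, 0.1% Triton X-100 and 1 nM YOYO-1, then counted by flow cytometry.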

HEK-293T = assay: Cytotoxicity against HEK293T cells after 48 hrs by MTT assay; assay type: cell-based; conditions: Homo sapiens
Plasmodium falciparum [2] = assay: Inhibition of Plasmodium falciparum falcipain-2 up to 50 uM
[3] = Selectivity index, ratio of EC50 for HEK293T cells to IC50 for chloroquine-resistant ring stage Plasmodium falciparum W2; assay type: functional, HEK-293T
[4] = Water-lipid distribution coefficient, log D of the compound at pH 7.4; assay type: physicochemical
[5] = Lipid accumulation ratio of the compound; assay type: physicochemical
Summary of the method: (§1)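 Calculated rather than measured. VAR: predicted trapping in acidic digestive vacuole from pH-dependent water/lipid distribution (log D). LAR: expected fraction concentrating in the vacuole's lipid component.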

[6] = Water-lipid distribution coefficient, log D of the compound at pH 5.2; assay type: physicochemical
[7] = Vacuolar accumulation ratio of the compound; assay type: ADME; summary of the method: as §1
[8] = Inhibition of hemozoin-like crystal formation up to 1 mM after 5 days; assay type: functional
Summary of the method: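 Hemozoin-like crystal stock suspension sonicated 3 min and diluted in fresh broth medium. Compounds in wells at 0–1000 final concentration after 0.22 filtration. Incubated at 37 °C, 5% CO₂, 5 days, then scored for presence or absence of crystal growth. Triplicate.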

Structure (SMILES): O=C1/C(=C/c2ccc(Nc3ccccc3)cc2)Oc2ccccc21
- IC50 (Plasmodium falciparum [1]): 8.59 µM
- EC50 (HEK-293T): > 100 µM
- inhibition (Plasmodium falciparum [2]): inactive
- Selectivity Index [3]: >12

Structure (SMILES): O=C1/C(=C/c2ccc(-c3cnc4ccccc4c3)cc2)Oc2ccccc21
- logD [4]: 5.16
- Ratio [5]: 144366
- logD [6]: 5.08
- IC50 (Plasmodium falciparum [1]): 6.59 µM
- Ratio [7]: 1.19
- EC50 (HEK-293T): > 100 µM
- inhibition (Plasmodium falciparum [2]): inactive
- Selectivity Index [3]: >15

Structure (SMILES): O=C1/C(=C/c2cccc(Cc3ccccc3)c2)Oc2ccccc21
- IC50 (Plasmodium falciparum [1]): 2.31 µM
- EC50 (HEK-293T): 71 µM
- inhibition (Plasmodium falciparum [2]): inactive
- Selectivity Index [3]: >31

Structure (SMILES): CN1CCN(Cc2c(O)ccc3c2O/C(=C\c2ccccc2)C3=O)CC1
- logD [4]: 1.02
- Ratio [5]: 10.6
- inhibition [8]: inactive
- logD [6]: -3.33
- IC50 (Plasmodium falciparum [1]): 4.01 µM
- Ratio [7]: 22589
- EC50 (HEK-293T): > 100 µM
- Selectivity Index [3]: >25

Structure (SMILES): O=C1/C(=C/c2ccc(-c3ccc(Cl)cc3)cc2)Oc2ccccc21
- IC50 (Plasmodium falciparum [1]): > 10 µM
- EC50 (HEK-293T): > 100 µM
- inhibition (Plasmodium falciparum [2]): inactive
- Selectivity Index [3]: >10

Structure (SMILES): CN(C)c1ccc(/C=C2\Oc3cc(O)ccc3C2=O)cc1
- IC50 (Plasmodium falciparum [1]): > 10 µM
- EC50 (HEK-293T): > 100 µM
- inhibition (Plasmodium falciparum [2]): inactive
- Selectivity Index [3]: >10

Structure (SMILES): O=C1/C(=C/c2ccc(-c3ccccc3)cc2)Oc2ccccc21
- IC50 (Plasmodium falciparum [1]): > 10 µM
- EC50 (HEK-293T): > 100 µM
- inhibition (Plasmodium falciparum [2]): inactive
- Selectivity Index [3]: >10

Structure (SMILES): O=C1/C(=C/c2ccccc2)Oc2cc(O)ccc21
- IC50 (Plasmodium falciparum [1]): > 10 µM
- EC50 (HEK-293T): > 100 µM
- inhibition (Plasmodium falciparum [2]): inactive
- Selectivity Index [3]: >10

Structure (SMILES): COc1cccc2c1O/C(=C\c1ccc(F)cc1F)C2=O
- IC50 (Plasmodium falciparum [1]): > 10 µM
- EC50 (HEK-293T): > 100 µM
- inhibition (Plasmodium falciparum [2]): inactive
- Selectivity Index [3]: >10

Structure (SMILES): CCN(CC)Cc1c(O)ccc2c1O/C(=C\c1ccccc1)C2=O
- logD [4]: 1.79
- Ratio [5]: 62
- inhibition [8]: inactive
- logD [6]: -0.4
- IC50 (Plasmodium falciparum [1]): 3.47 µM
- Ratio [7]: 156
- EC50 (HEK-293T): > 100 µM
- Selectivity Index [3]: >29

Structure (SMILES): O=C1/C(=C/c2ccccc2)Oc2cc(-c3ccc(F)cc3)ccc21
- IC50 (Plasmodium falciparum [1]): > 10 µM
- EC50 (HEK-293T): > 100 µM
- inhibition (Plasmodium falciparum [2]): inactive
- Selectivity Index [3]: >10

Structure (SMILES): O=C1/C(=C/c2cccc(-c3ccccc3)c2)Oc2ccccc21
- IC50 (Plasmodium falciparum [1]): 5.21 µM
- EC50 (HEK-293T): > 100 µM
- inhibition (Plasmodium falciparum [2]): inactive
- Selectivity Index [3]: >19

Structure (SMILES): O=C1/C(=C/c2ccc(Oc3ccc(Cl)cc3)cc2)Oc2ccccc21
- IC50 (Plasmodium falciparum [1]): > 10 µM
- EC50 (HEK-293T): > 100 µM
- inhibition (Plasmodium falciparum [2]): inactive
- Selectivity Index [3]: >10

Structure (SMILES): COc1cccc2c1O/C(=C\c1ccccc1)C2=O
- IC50 (Plasmodium falciparum [1]): > 10 µM
- EC50 (HEK-293T): > 100 µM
- inhibition (Plasmodium falciparum [2]): inactive
- Selectivity Index [3]: >10

Structure (SMILES): Cc1ccc(Oc2ccc(/C=C3\Oc4ccccc4C3=O)cc2)cc1
- IC50 (Plasmodium falciparum [1]): > 10 µM
- EC50 (HEK-293T): > 100 µM
- inhibition (Plasmodium falciparum [2]): inactive
- Selectivity Index [3]: >10

Structure (SMILES): O=C1/C(=C/c2ccccc2)Oc2ccccc21 [(Z)-AURONE]
- IC50 (Plasmodium falciparum [1]): > 10 µM
- EC50 (HEK-293T): > 100 µM
- inhibition (Plasmodium falciparum [2]): inactive
- Selectivity Index [3]: >10

Structure (SMILES): O=C1/C(=C/c2ccccc2)Oc2cc(-c3ccccc3)ccc21
- IC50 (Plasmodium falciparum [1]): > 10 µM
- EC50 (HEK-293T): > 100 µM
- inhibition (Plasmodium falciparum [2]): inactive
- Selectivity Index [3]: >10

Structure (SMILES): O=C1/C(=C/c2ccc(NCc3ccccc3)cc2)Oc2ccccc21
- IC50 (Plasmodium falciparum [1]): 5 µM
- EC50 (HEK-293T): > 100 µM
- inhibition (Plasmodium falciparum [2]): inactive
- Selectivity Index [3]: >20

Structure (SMILES): O=C1/C(=C/c2ccc(Cl)cc2Cl)Oc2ccccc21
- IC50 (Plasmodium falciparum [1]): > 10 µM
- EC50 (HEK-293T): 68 µM
- inhibition (Plasmodium falciparum [2]): inactive
- Selectivity Index [3]: <6.8

Structure (SMILES): O=C1/C(=C/c2cccc(-c3ccc(Cl)cc3)c2)Oc2ccccc21
- IC50 (Plasmodium falciparum [1]): > 10 µM
- EC50 (HEK-293T): > 100 µM
- inhibition (Plasmodium falciparum [2]): inactive
- Selectivity Index [3]: >10

Structure (SMILES): COc1cc(/C=C2\Oc3cc(O)ccc3C2=O)cc(OC)c1OC
- IC50 (Plasmodium falciparum [1]): > 10 µM
- EC50 (HEK-293T): > 100 µM
- inhibition (Plasmodium falciparum [2]): inactive
- Selectivity Index [3]: >10

Structure (SMILES): COc1cc(/C=C2\Oc3c(OC)cccc3C2=O)cc(OC)c1OC
- IC50 (Plasmodium falciparum [1]): > 10 µM
- EC50 (HEK-293T): > 100 µM
- inhibition (Plasmodium falciparum [2]): inactive
- Selectivity Index [3]: >10

Structure (SMILES): COc1cc(/C=C2\Oc3ccccc3C2=O)cc(OC)c1OC
- IC50 (Plasmodium falciparum [1]): > 10 µM
- EC50 (HEK-293T): > 100 µM
- inhibition (Plasmodium falciparum [2]): inactive
- Selectivity Index [3]: >10

Structure (SMILES): O=C1/C(=C/c2ccc(F)cc2F)Oc2ccccc21
- IC50 (Plasmodium falciparum [1]): > 10 µM
- EC50 (HEK-293T): > 100 µM
- inhibition (Plasmodium falciparum [2]): inactive
- Selectivity Index [3]: >10

Structure (SMILES): O=C1/C(=C/c2ccc(Br)cc2)Oc2ccccc21
- IC50 (Plasmodium falciparum [1]): 3.21 µM
- EC50 (HEK-293T): > 100 µM
- inhibition (Plasmodium falciparum [2]): inactive
- Selectivity Index [3]: >31

Structure (SMILES): CN(C)c1ccc(/C=C2\Oc3ccccc3C2=O)cc1
- IC50 (Plasmodium falciparum [1]): 7.99 µM
- EC50 (HEK-293T): > 100 µM
- inhibition (Plasmodium falciparum [2]): inactive
- Selectivity Index [3]: >13

Structure (SMILES): O=C1/C(=C/c2cccc(-c3ccc(F)cc3)c2)Oc2ccccc21
- IC50 (Plasmodium falciparum [1]): 4.41 µM
- EC50 (HEK-293T): > 100 µM
- inhibition (Plasmodium falciparum [2]): inactive
- Selectivity Index [3]: >23

Structure (SMILES): O=C1/C(=C/c2ccc(Cl)cc2Cl)Oc2cc(O)ccc21
- IC50 (Plasmodium falciparum [1]): > 10 µM
- EC50 (HEK-293T): > 100 µM
- inhibition (Plasmodium falciparum [2]): inactive
- Selectivity Index [3]: >10

Structure (SMILES): O=C1/C(=C/c2ccc(-c3ccc(F)cc3)cc2)Oc2ccccc21
- IC50 (Plasmodium falciparum [1]): > 10 µM
- EC50 (HEK-293T): > 100 µM
- inhibition (Plasmodium falciparum [2]): inactive
- Selectivity Index [3]: >10

Structure (SMILES): O=C1/C(=C/c2ccccc2Br)Oc2ccccc21
- IC50 (Plasmodium falciparum [1]): > 10 µM
- EC50 (HEK-293T): > 100 µM
- inhibition (Plasmodium falciparum [2]): inactive
- Selectivity Index [3]: >10

Structure (SMILES): O=Cc1ccc(-c2ccc(/C=C3\Oc4ccccc4C3=O)cc2)cc1
- IC50 (Plasmodium falciparum [1]): > 10 µM
- EC50 (HEK-293T): > 100 µM
- inhibition (Plasmodium falciparum [2]): inactive
- Selectivity Index [3]: >10

Structure (SMILES): O=C1/C(=C/c2ccc(Cc3ccccc3)cc2)Oc2ccccc21
- IC50 (Plasmodium falciparum [1]): 7.34 µM
- EC50 (HEK-293T): 87 µM
- inhibition (Plasmodium falciparum [2]): inactive
- Selectivity Index [3]: >12

Structure (SMILES): O=C1/C(=C/c2cccc(Br)c2)Oc2ccccc21
- IC50 (Plasmodium falciparum [1]): 4.7 µM
- EC50 (HEK-293T): > 100 µM
- inhibition (Plasmodium falciparum [2]): inactive
- Selectivity Index [3]: >21

Structure (SMILES): O=C1/C(=C/c2ccc(F)cc2F)Oc2cc(O)ccc21
- IC50 (Plasmodium falciparum [1]): > 10 µM
- EC50 (HEK-293T): > 100 µM
- inhibition (Plasmodium falciparum [2]): inactive
- Selectivity Index [3]: >10

Structure (SMILES): O=Cc1ccc(-c2cccc(/C=C3\Oc4ccccc4C3=O)c2)cc1
- IC50 (Plasmodium falciparum [1]): > 10 µM
- EC50 (HEK-293T): > 100 µM
- inhibition (Plasmodium falciparum [2]): inactive
- Selectivity Index [3]: >10

Structure (SMILES): Cc1ccc(Oc2ccc(/C=C3\Oc4cc(O)ccc4C3=O)cc2)cc1
- IC50 (Plasmodium falciparum [1]): 5.84 µM
- EC50 (HEK-293T): 95 µM
- inhibition (Plasmodium falciparum [2]): inactive
- Selectivity Index [3]: >16

Structure (SMILES): O=C1/C(=C/c2ccccc2)Oc2c1ccc(O)c2CN1CCCCC1
- logD [4]: 2.04
- Ratio [5]: 110
- inhibition [8]: inactive
- logD [6]: -0.15
- IC50 (Plasmodium falciparum [1]): 1.18 µM
- Ratio [7]: 155
- EC50 (HEK-293T): > 100 µM
- Selectivity Index [3]: >85

Structure (SMILES): O=C1/C(=C/c2ccc(Oc3ccc(Cl)cc3)cc2)Oc2cc(O)ccc21
- IC50 (Plasmodium falciparum [1]): 9.88 µM
- EC50 (HEK-293T): 12 µM
- inhibition (Plasmodium falciparum [2]): inactive
- Selectivity Index [3]: >1
